The text below walks through data of paper PMC8157486 (Chemical Science, 2020).

Experiment [1] has as its target T1, full-length recombinant MrkA protein (Klebsiella pneumoniae, UniProt P12267).
T1 sequence (P12267 23-202): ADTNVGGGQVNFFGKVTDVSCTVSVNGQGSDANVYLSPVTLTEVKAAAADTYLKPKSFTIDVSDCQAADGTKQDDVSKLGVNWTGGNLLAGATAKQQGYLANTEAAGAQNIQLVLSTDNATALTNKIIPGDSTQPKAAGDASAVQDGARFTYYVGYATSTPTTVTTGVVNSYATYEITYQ
Description: Sandwich ELISA: immobilised biotinylated PCC captures full-length MrkA. It counts as binding. The method, boiled down:
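NeutrAvidin-coated wells were loaded with 2 μM biotinylated PCC (2 h, room temperature), then blocked overnight in 5% milk at 4 °C. Recombinant MrkA (N-terminal 6xHis-SUMO tag) was titrated for 1 h, followed by rabbit anti-His pAb (1:5000, 1 h) and anti-rabbit HRP (1:2000, 1 h). Peroxidase substrate developed for 1–40 min and was quenched with 1 M H2SO4.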
On the technique in general: An ELISA detects its analyte on a solid surface through an enzyme-linked reagent.

The subject of experiment [2] is MrkA-producing multidrug-resistant K. pneumoniae (strains BAA 1705 & 2146). Description: Whole-cell ELISA, biotinylated PCC binding. To be noted: Fig. 5C; for binding selectivity towards MrkA-expressing K. pneumoniae cells versus non-target bacteria: whole-cell ELISA versus E. coli and S. Typhimurium; for whole-cell ELISA signal (SAv-HRP, 450 nm): biotinylated PCC at 5 μM. It counts as cell-based, Klebsiella pneumoniae. The method in brief: (§1)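 10^8 bacteria per test, from overnight cultures at 37 °C with shaking in G-CAA (promotes MrkA) or LB medium. Blocked in PBS-1% BSA (1 h, 37 °C), then incubated with biotinylated PCC in PBS-BSA (1 h, 37 °C). Washed thrice, then streptavidin-HRP (1:1000, 1 h, 37 °C). Developed with TMB, quenched with 2 N H2SO4, absorbance read at 450 nm.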

Experiment [3] concerns Escherichia coli (E. coli). In words: Whole-cell ELISA, biotinylated PCC binding. The format is cell-based. To be noted: biotinylated PCC at 5 μM; does not express MrkA; Fig. 5C. The method, boiled down:
as §1

Experiment [4] has as its system MrkA-knockout KPPR1 cells. In words: Whole-cell ELISA, biotinylated PCC binding. The format is cell-based, Klebsiella pneumoniae. The following applies: mrkA (with mrkB and mrkC) knocked out. The method, boiled down:
as §1

In experiment [5] the test system is Salmonella enterica serovar Typhimurium (S. Typhimurium). Description: Whole-cell ELISA, biotinylated PCC binding. The format is cell-based. The following applies: biotinylated PCC at 5 μM; does not express MrkA; Fig. 5C. The method in brief:
as §1

Experiment [6] concerns wild type MrkA-expressing KPPR1 cells (ATCC 43816). Description: Whole-cell ELISA, biotinylated PCC binding. The format is cell-based, Klebsiella pneumoniae. To be noted: biotinylated PCC at 5 μM down to 5 nM; cells cultured in G-CAA media; 1 h 37 °C. The method, boiled down: as §1
The subject of experiment [7] is K. pneumoniae cells (strain BAA 1705). Description: Whole-cell ELISA on cells cultured in G-CAA media or LB. The format is cell-based, Klebsiella pneumoniae. The following applies: biotinylated PCC at 50 μM; Fig. S7B.
In experiment [8] the test system is K. pneumoniae cells (strain BAA 2146). Description: Flow cytometry antibody recruitment. The format is cell-based, Klebsiella pneumoniae. To be noted: >18 000 single cells. The method in brief: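 Cells grown overnight in G-CAA medium, washed, and incubated with DNP-conjugated PCC. After a wash they were stained with Alexafluor488-labelled anti-DNP antibody, washed, resuspended in PBS and held 2 d at 4 °C. Cytometer calibrated with 3.5 μm fluorescent beads. Excitation 488 nm, emission 530 nm. Gated on single cells, with an unstained FMO control setting the DNP+ gate.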

Experiment [9] deals with K. pneumoniae cells (strain BAA 1705). Description: Gentamicin protection assay: phagocytosis and opsonophagocytic killing. It counts as cell-based, Klebsiella pneumoniae. To be noted: for colony counts at 1 h (phagocytosis), control treatments: AR-PCC only (5 μM, no anti-DNP) or anti-DNP antibody only, triplicate. The method, boiled down:
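Bacteria opsonized with DNP-PCC (5 μM, PBS-1% BSA, 1 h, 37 °C), then anti-DNP (1:1000, 1 h, 37 °C). They infected immortalised mouse BMDMs (RPMI, 10% serum) at MOI 50 for 0.5 h at 37 °C. After washing, gentamicin 100 μg ml−1 was added. At 1 h and 24 h, macrophages were lysed in 0.2% Triton X-100 and CFU plated on LB agar. Triplicate.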

“Also recorded” adds a separate entry of the source. Bridge positions count the residues as written; N and C are the ends. Square brackets hold non-standard residues; d marks the D form. Triazole bridges read from a SMILES are 1,4-linked. Peptide text beside a SMILES is read from it. * marks the point of attachment. Biotin = O=C1N[C@H]2[C@H](CS[C@H]2CCCCC(=O)*)N1; Lys(N3) = [N-]=[N+]=NCCCC[C@H](N)C(=O)O; PEG5 = NCCOCCOCCOCCOCCOCCC(=O)O; Pra = C#CC[C@H](N)C(=O)O

Consider “2: L-to-A substitution analogue of cy(LLFFF) (ALFFF; macrocycle closed by azidolysine-propargylglycine cyclization; N-terminal Biotin-peg group) [Compound 2]”, for which the “MrkA binding (ELISA signal) compared to unmodified cy(LLFFF), alanine scan” value in [1] (full-length MrkA, N-terminal Biotin-peg PCCs, Fig. 4A) is on record as “Modestly lower binding”.
In the case of “17: cy(LLFFF) with a hexa-arginine tag (RRRRRRLLFFF; LLFFF closed into a macrocycle by azidolysine-propargylglycine cyclization; N-terminal Biotin-peg group) [Compound 17]”, in experiment [2], the “binding selectivity towards MrkA-expressing K. pneumoniae cells versus non-target bacteria” value is recorded as “similarly high selectivity”. For the same compound, the “binding of MrkA protein in mouse sera” value in experiment [1] (MrkA protein at 250 nM in solutions of 10 and 100% mouse sera, Fig. 4B inset, listed as cy(LLFFF)+R6) is “bound MrkA protein in solutions of 10 and 100% mouse sera, albeit at lower levels versus in 0% serum; also recorded: binds MrkA protein in the context of sera”.
On to `CC(C)C[C@@H]1NC(=O)[C@@H](NC(=O)CCOCCOCCOCCOCCOCCNC(=O)CCCC[C@@H]2SC[C@@H]3NC(=O)N[C@@H]32)Cc2cn(nn2)CCCC[C@@H](C(N)=O)NC(=O)[C@H](Cc2ccccc2)NC(=O)[C@H](Cc2ccccc2)NC(=O)[C@H](Cc2ccccc2)NC(=O)[C@H](CC(C)C)NC1=O` [cy(LLFFF)] ({Biotin-PEG5}-[Pra]LLFFF[Lys(N3)]-NH2; triazole 1-7), for which the “whole-cell ELISA signal (SAv-HRP, 450 nm)” value was “only weak signals” in experiment [3]; “ELISA intensities comparable to baseline” in experiment [4]; “only weak signals” in [5]; “strong signals” in [2]; “strong signals” in experiment [6]. The “binding selectivity towards MrkA-expressing K. pneumoniae cells versus non-target bacteria” value in [2] was “excellent binding selectivity”. In [7], the “whole-cell ELISA binding, G-CAA versus LB culture” value is on record as “bound K. pneumoniae cells regardless of MrkA-expression level”.
Take “cy(HNGPT)-DNP (sidechain bridge or staple)”: the “fluorescence intensity (Alexafluor 488 anti-DNP), flow cytometry” value in [8] (control AR-PCC at 50 μM plus anti-DNP, predominantly) is recorded as < 1.0 × 10^1.
With cy(LLFFA) (sidechain bridge or staple), the “whole-cell ELISA signal (SAv-HRP, 450 nm)” value in experiment [3] is “low signals”; in experiment [4], “ELISA intensities comparable to baseline”; in experiment [5], “low signals”; in experiment [2], “low signals”; in [6], “much lower intensities”. Besides, the “whole-cell ELISA binding, G-CAA versus LB culture” value in experiment [7] was “bound K. pneumoniae cells regardless of MrkA-expression level”.
Regarding “cy(LLFFA)-DNP (sidechain bridge or staple)”, the “colony counts at 1 h (phagocytosis), control treatments” value in [9] is “None of these treatments elicited phagocytosis above the basal level”.
On the same count and under the same terms, with “cy(LLFFF)+R6-DNP (sidechain bridge or staple)” the entry was “None of these treatments elicited phagocytosis above the basal level”.
For “cy(LLFFF)-DNP (sidechain bridge or staple)”, the “colony counts at 24 h (opsonophagocytic killing)” value in [9] (24 h of incubation, AR-PCC 5 μM plus anti-DNP) is recorded as “little to no cell counts”. In addition, the “colony counts at 1 h (phagocytosis), control treatments” value in experiment [9] is on record as “None of these treatments elicited phagocytosis above the basal level”. The “fluorescence (Alexafluor 488 anti-DNP), flow cytometry, versus controls” value in experiment [8] (AR-PCC at 1 or 5 μM plus secondary antibody) is “much higher fluorescence”.
